Laboratory results from ChEMBL document CHEMBL4513216, “Probing the Open Global Health Chemical Diversity Library for Multistage-Active Starting Points for Next-Generation Antimalarials” (ACS Infect Dis, 2020).

Experiment: Toxicity liver stage against HepG2, at 10uM
Assay type: cell-based
Design: test concentration 10 uM, cell line HepG2-A16-CD81EGFP
Conditions: human, HepG2-A16-CD81EGFP cells; read-out: INHIBITION
Procedure, shortened: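 Uninfected HepG2-A16-CD81EGFP cells, 3 × 10^3 per well, 1536-well, plated on prespotted compound at 10 μM final, parasite-free screening media added to match infected plates; puromycin 10 μM positive, DMSO 0.5% negative; run in parallel with 48 h PbLuc assay at 37 °C, 5% CO2; viability by CellTiter-Glo luminescence, normalized to controls.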

Row | SMILES | cytotoxicity at 10 µM
1 | Cc1ccc(CN2CCC[C@]3(C(=O)O)CN(CC4CC4)C[C@@H]3C2)s1 | -112%
2 | CN(CC1CCCC1)C(=O)c1cn(C)nc1-c1cccnc1 | -0.0402%
3 | Cc1ccc(C)c2c(O)cc(CNCc3ccc(S(N)(=O)=O)cc3)nc12 | -9.06%
4 | Cc1cccc(CN2C[C@@H]3C[C@H](C(=O)NCc4cccnc4)[C@H](C2)O3)c1 | -5.98%
5 | COc1ccccc1CN1CCC(O)(Cn2ccc3ncccc32)CC1 | -0.692%
6 | COCC1CN(Cc2cc(C)on2)Cc2cn(CC3CC3)nc21 (stereo not given) | 8.91%
7 | CCC(CC)C(=O)NCc1cn2cc(Br)ccc2n1 | 5.17%
8 | CC(C)CC(C)(CNC(=O)c1cnccn1)NC(=O)c1cnccn1 (stereo not given) | -2.71%
9 | Cc1cnc(C(C)(C)NC(=O)NCc2ccon2)s1 | -6.75%
10 | Cc1cc(CNCCNS(C)(=O)=O)sc1Br | -4.6%
11 | COCCc1noc(-c2cn(Cc3ccc(OC)cc3)nn2)n1 | 5.07%
12 | CCS(=O)(=O)c1ccccc1N1CCC(NC2CCCC2)CC1 | -2.63%
13 | CCCN1C[C@@H]2CC[C@H]1CN(C(=O)Cn1c(C)cc(C)nc1=O)C2 | -4.57%
14 | COc1cccc(-c2cccc(-c3ccn(CC4COCCO4)n3)c2)n1 (stereo not given) | -3.81%
15 | Cc1cccc(CNC(=O)c2cccnc2N)c1 | 11%
16 | Cc1cccc(CC(=O)N2CCOCC2c2c(C)n[nH]c2C)c1 (stereo not given) | 9.18%
17 | O=C(C1CCOC1)N1CCN(Cc2ccncc2)c2ncccc2C1 (stereo not given) | 0.617%
18 | Cc1nc2c(c(N3CCC(O)(CN4CCCC4)CC3)n1)CCN(C)CC2 | -2.84%
19 | CC(C)c1nc(CN(C)C(=O)CNS(=O)(=O)c2cccs2)cs1 | -6.46%
20 | Cc1ccc(C(=O)N(Cc2cccc(F)c2)C2CC2)c(=O)[nH]1 | -4.86%
21 | COc1ccc(OC)c(C(O)CNC(=O)Nc2cc(C)nn2C)c1 (stereo not given) | -9.86%
22 | C[C@@H]1CN(c2nc3c(cc2C(N)=O)CCC3)C[C@@]1(O)C1CCC1 | -3.98%
23 | Cn1cc(Br)cc(NC(=O)Cc2cccs2)c1=O | 2.14%

Row | SMILES | cytotoxicity at 10 µM
24 | COc1cc(CNC2CCc3nc(C)nn3C2)cc2c1OCO2 (stereo not given) | -11.6%
25 | CN(C)S(=O)(=O)c1ccc(CN2CCCC2c2ccccc2)o1 (stereo not given) | -5.72%
26 | CCc1cc(NCC(O)CN2CCCCC2)ncn1 (stereo not given) | -0.714%
27 | Cc1nn(C)c(N(C)C)c1CNC1CCCCNC1=O (stereo not given) | 7.76%
28 | CSCCN1CCN(c2nc(N)ncc2C)CC1 | 1.54%
29 | Fc1ccc(N2CCOC(Cc3cccnc3)C2)cc1 (stereo not given) | -16.3%
30 | COCCn1cc(C(=O)N2CCCC2c2cccc(C)c2)ccc1=O (stereo not given) | 5.59%
31 | CNC(=O)[C@@H]1CCO[C@@H]2CCN(CCc3ccccc3)C[C@H]21 | 2.55%
32 | COCCOc1ncccc1C(=O)Nc1ccc(-n2cncn2)c(F)c1 | -0.138%
33 | CC(c1ccc(F)c(F)c1)N1CCN(Cc2nccn2C)CC1 (stereo not given) | -2.76%
34 | Cc1ccc(F)cc1-n1c(CCCN2CCOCC2)n[nH]c1=O | 7.32%
35 | CC(=O)N1CCCC(c2ccc(C(=O)NC3CCCC3)cn2)C1 (stereo not given) | 0.692%
36 | CCN(C)CC1CCN(C(=O)Nc2ccc(-c3csnn3)cc2)C1 (stereo not given) | -2.15%
37 | CC(C)C[C@H](NC(=O)c1cc(-c2cccn2C)n[nH]1)C(N)=O | 3.7%
38 | CN(C)CCN1C(=O)CCC12CCN(C(=O)c1cccnc1)CC2 | 6.41%
39 | O=C(c1cc[nH]n1)N1CCC2(CC1)CC(Oc1cccnc1)CO2 (stereo not given) | 6.7%
40 | c1nc2n(c1CN1CCOCC1)CCN(C1CCOC1)CC2 (stereo not given) | -136%
41 | O=C(NCc1ccccc1Cn1ccnc1)N1CCSCC1 | 3.9%
42 | COc1cccc(CC(=O)N2CC[C@@H](OC)[C@@H]2Cc2cccnc2)c1 | 3.71%
43 | Cc1cncc(C(=O)N2CCO[C@H]3[C@H](OCCN(C)C)CC[C@@H]32)c1 | 8.07%
44 | O=c1ccc2c(n1Cc1cccnc1)CCN(CC1CCOC1)CC2 (stereo not given) | 8.13%
45 | Cc1nn(C)c(C)c1S(=O)(=O)N1CC[C@H]2O[C@@H](C)C[C@H]2C1 | 2.79%
